Data on 13 molecules can be found in ChEMBL document CHEMBL4219124, “Alleviating CYP and hERG liabilities by structure optimization of dihydrofuran-fused tricyclic benzo[d]imidazole series - Potent, selective and orally efficacious microsomal prostaglandin E synthase-1 (mPGES-1) inhibitors: Part-2” (Bioorg Med Chem Lett, 2018).

The target of series [1] is T1, Prostaglandin E synthase (Homo sapiens, UniProt O14684).
T1 sequence (O14684 whole entry): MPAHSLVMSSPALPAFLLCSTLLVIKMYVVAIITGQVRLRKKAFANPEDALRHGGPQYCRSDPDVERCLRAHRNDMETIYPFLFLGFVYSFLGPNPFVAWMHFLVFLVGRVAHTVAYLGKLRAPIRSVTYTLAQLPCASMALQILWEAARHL
Nature of the series: Inhibition of mPGES1 in human whole blood assessed as reduction in LPS-induced PGE2 production measured after 20 to 24 hrs.

Another series addresses CYP3A4 (Homo sapiens, UniProt P08684). Nature of the series: Inhibition of CYP3A4 in human liver microsomes at 10 uM after 20 mins in presence of NADPH by LC-MS/MS analysis. Format: ADME. A digest of the protocol: (§1)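 Percent inhibition of each CYP isoform by test compound at 10 µM, compared with a no-inhibitor control. Run in triplicate.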
The next series concerns the target CYP2C19 (Homo sapiens, UniProt P33261). Nature of the series: Inhibition of CYP2C19 in human liver microsomes at 10 uM after 40 mins in presence of NADPH by LC-MS/MS analysis. It is filed as ADME. A digest of the protocol:
as §1

Another series addresses CYP2C9 (Homo sapiens, UniProt P11712). Nature of the series: Inhibition of CYP2C9 in human liver microsomes at 10 uM after 20 mins in presence of NADPH by LC-MS/MS analysis. Format: ADME. Summed up:
as §1

Series [2] deals with T1, Prostaglandin E synthase. Nature of the series: Inhibition of mPGES1 in human A549 cells assessed as reduction in IL-1beta-induced PGE2 production preincubated for 30 mins followed by incubation with IL-1beta for 16 to 20 hrs measured after 10 mins by HTRF assay. Format: cell-based.
For series [3], the target named is T1, Prostaglandin E synthase. Nature of the series: Inhibition of recombinant human mPGES1 expressed in CHO cells assessed as reduction in PGE2 production using PGH2 as substrate incubated for 10 mins followed by substrate addition measured for 1 min. It is filed as cell-based.
The next series deals with T2, CYP1A2 (Homo sapiens, UniProt P05177).
T2 sequence (P05177 whole entry): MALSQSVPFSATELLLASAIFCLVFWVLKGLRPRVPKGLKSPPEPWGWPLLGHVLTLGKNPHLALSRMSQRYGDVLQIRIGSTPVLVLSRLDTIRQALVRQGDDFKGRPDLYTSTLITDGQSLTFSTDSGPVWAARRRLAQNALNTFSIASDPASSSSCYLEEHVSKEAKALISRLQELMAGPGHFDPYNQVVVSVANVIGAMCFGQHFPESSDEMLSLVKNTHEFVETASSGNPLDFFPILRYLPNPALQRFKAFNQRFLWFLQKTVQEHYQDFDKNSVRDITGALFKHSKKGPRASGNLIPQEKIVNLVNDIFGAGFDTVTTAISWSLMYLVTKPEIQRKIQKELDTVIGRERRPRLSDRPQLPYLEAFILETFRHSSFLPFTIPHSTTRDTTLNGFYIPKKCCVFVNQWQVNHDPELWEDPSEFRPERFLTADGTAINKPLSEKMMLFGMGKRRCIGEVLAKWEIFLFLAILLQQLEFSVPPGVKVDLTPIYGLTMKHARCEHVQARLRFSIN
Nature of the series: Inhibition of CYP1A2 in human liver microsomes at 10 uM after 20 mins in presence of NADPH by LC-MS/MS analysis. It is filed as ADME. A digest of the protocol:
as §1

The nature of series [4]: Metabolic stability in rat liver microsomes assessed as parent compound remaining at 1 uM after 60 mins in presence of NADPH by LC-MS/MS analysis. Format: ADME, microsome. The conditions noted are these: read-out: Stability. Summed up:
(§2)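 Compound incubated 60 min at 37 °C with human, rat or guinea pig liver microsomes; percent parent remaining, triplicates.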

Series [5] is described as follows: Metabolic stability in guinea pig liver microsomes assessed as parent compound remaining at 1 uM after 60 mins in presence of NADPH by LC-MS/MS analysis. The following applies: read-out: Stability. Format: ADME, Cavia porcellus, microsome. Summed up: as §2
A further series has as its target CYP2D6 (Homo sapiens, UniProt P10635). Nature of the series: Inhibition of CYP2D6 in human liver microsomes at 10 uM after 20 mins in presence of NADPH by LC-MS/MS analysis. The following applies: liver microsomes. Format: ADME. A digest of the protocol:
as §1

Series [6] can be described thus: Metabolic stability in human liver microsomes assessed as parent compound remaining at 1 uM after 60 mins in presence of NADPH by LC-MS/MS analysis. It is filed as ADME, microsome. The following applies: read-out: Stability. A digest of the protocol: as §2
Series [7] is described as follows: Protein binding in guinea pig plasma at 10 uM after 5 hrs by equilibrium dialysis based LC-MS/MS analysis. It is filed as ADME, cell-free, Cavia porcellus. The following applies: read-out: PPB (converted). A digest of the protocol: (§3)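 Equilibrium dialysis at 10 μM compound; result expressed as percent bound.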
For a further series, the target named is hERG (KCNH2) (Homo sapiens, UniProt Q12809). Nature of the series: Inhibition of human ERG at 10 uM by patch clamp assay relative to control. A digest of the protocol: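 hERG current measured by patch clamp with test compound at 10 µM; result given as % inhibition.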
Series [8] is described as follows: Protein binding in human plasma at 10 uM after 5 hrs by equilibrium dialysis based LC-MS/MS analysis. Format: ADME, cell-free. The following applies: read-out: PPB (converted). Summed up: as §3

CYP2D6, sequence (P10635 whole entry): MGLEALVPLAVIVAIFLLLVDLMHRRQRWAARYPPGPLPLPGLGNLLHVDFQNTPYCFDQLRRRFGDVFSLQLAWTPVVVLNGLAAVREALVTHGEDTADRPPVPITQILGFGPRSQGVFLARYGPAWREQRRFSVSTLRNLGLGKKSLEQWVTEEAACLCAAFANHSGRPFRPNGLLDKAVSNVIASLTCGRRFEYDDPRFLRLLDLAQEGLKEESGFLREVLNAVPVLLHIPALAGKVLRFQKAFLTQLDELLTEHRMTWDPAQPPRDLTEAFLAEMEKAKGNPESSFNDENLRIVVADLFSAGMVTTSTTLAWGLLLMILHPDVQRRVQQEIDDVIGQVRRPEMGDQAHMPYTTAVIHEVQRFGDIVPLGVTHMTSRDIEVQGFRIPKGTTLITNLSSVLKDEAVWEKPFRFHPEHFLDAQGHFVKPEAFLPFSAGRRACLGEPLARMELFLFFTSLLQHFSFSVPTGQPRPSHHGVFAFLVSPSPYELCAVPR
CYP3A4, sequence (P08684 whole entry, canonical isoform): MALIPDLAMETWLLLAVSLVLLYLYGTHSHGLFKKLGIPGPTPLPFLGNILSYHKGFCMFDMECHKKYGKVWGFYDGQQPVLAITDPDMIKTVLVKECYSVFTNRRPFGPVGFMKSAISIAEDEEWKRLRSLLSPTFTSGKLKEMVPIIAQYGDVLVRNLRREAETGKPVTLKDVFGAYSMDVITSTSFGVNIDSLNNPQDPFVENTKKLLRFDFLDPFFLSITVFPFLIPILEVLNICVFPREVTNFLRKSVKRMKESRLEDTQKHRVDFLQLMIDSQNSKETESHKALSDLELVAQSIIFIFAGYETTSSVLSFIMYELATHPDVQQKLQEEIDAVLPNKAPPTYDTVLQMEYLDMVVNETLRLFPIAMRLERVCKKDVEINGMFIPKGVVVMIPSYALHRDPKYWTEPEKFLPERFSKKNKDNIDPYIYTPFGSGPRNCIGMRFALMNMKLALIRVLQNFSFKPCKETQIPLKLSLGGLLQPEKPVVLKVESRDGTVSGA
CYP2C9, sequence (P11712 whole entry): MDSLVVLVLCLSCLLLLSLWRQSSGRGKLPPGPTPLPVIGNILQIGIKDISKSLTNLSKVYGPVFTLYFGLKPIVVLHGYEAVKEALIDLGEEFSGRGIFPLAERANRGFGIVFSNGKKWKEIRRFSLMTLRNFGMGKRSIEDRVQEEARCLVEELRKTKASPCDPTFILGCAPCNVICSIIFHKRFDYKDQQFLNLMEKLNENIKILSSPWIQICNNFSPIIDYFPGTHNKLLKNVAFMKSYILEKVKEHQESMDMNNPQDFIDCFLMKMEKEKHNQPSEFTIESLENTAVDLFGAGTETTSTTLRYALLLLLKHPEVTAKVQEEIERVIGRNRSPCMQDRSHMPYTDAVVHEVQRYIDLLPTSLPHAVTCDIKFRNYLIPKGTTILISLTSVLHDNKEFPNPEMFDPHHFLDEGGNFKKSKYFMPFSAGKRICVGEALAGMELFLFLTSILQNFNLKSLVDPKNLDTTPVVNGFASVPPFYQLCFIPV
CYP2C19, sequence (P33261 whole entry): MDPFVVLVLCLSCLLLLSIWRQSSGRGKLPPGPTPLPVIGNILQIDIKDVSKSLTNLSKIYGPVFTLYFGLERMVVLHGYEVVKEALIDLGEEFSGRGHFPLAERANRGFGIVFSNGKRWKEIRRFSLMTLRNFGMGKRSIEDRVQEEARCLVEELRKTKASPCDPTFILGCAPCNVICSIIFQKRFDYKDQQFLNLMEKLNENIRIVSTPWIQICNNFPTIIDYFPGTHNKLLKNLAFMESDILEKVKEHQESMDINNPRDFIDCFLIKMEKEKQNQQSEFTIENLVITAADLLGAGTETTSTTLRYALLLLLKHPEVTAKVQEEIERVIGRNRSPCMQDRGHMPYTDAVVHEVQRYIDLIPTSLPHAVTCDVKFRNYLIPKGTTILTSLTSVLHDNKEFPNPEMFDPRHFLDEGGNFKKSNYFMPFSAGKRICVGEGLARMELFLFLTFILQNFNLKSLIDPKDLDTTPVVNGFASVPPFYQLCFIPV
hERG (KCNH2), sequence (Q12809 whole entry): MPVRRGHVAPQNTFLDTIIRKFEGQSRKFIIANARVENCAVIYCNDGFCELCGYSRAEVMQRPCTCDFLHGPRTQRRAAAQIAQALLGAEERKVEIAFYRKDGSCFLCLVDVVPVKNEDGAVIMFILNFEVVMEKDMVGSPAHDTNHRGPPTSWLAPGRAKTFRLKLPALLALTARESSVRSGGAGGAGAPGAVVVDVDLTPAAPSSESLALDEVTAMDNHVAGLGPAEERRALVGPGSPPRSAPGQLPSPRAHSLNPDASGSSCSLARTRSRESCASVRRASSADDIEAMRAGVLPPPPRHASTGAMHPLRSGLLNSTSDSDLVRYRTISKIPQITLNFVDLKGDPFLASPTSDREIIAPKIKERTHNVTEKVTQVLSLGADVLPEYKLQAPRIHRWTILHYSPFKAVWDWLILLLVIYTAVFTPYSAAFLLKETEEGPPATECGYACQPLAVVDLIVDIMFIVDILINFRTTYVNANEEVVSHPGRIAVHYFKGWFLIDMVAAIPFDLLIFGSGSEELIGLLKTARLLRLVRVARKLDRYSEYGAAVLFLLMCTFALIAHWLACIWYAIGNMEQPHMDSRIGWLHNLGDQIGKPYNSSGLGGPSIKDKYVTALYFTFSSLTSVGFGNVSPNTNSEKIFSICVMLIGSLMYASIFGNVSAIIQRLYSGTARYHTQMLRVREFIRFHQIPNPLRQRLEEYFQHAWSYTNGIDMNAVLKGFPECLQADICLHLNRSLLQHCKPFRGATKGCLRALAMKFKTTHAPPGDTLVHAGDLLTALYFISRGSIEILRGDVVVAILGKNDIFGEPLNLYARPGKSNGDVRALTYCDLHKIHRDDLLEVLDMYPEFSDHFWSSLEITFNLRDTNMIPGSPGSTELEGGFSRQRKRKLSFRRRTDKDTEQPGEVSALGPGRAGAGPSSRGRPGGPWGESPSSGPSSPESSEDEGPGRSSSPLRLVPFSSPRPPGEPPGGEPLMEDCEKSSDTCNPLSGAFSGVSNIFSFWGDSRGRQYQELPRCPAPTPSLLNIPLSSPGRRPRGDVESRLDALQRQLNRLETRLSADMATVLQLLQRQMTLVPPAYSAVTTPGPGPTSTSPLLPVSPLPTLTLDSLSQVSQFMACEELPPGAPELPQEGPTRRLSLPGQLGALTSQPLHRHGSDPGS

As for `CC1(C)Cc2c(c(C(=O)Nc3cc(C4CC4)ccc3F)cc3nc(Nc4c(F)cccc4Cl)[nH]c23)O1`, the IC50 on Prostaglandin E synthase [1] amounted to 1380 nM; on Prostaglandin E synthase [2] it was 6 nM; on Prostaglandin E synthase [3], 3.6 nM. Besides, the inhibition at 20 min, 10 µM was -12% at CYP3A4, 42% on CYP2C9, 36% at CYP1A2 and 7% on CYP2D6. Moreover, the inhibition at 40 min, 10 µM at CYP2C19 amounted to 22%. The remaining at 1 h, 1 µM was 93% in [4], 93% in [5] and 100% in [6].
Turning to `CC1(C)Cc2c(c(C(=O)Nc3ccc(C(F)(F)F)cn3)cc3nc(Nc4c(F)cccc4Cl)[nH]c23)O1`, the values for the half-maximal inhibitory concentration (IC50) on Prostaglandin E synthase [1], on Prostaglandin E synthase [2] and on Prostaglandin E synthase [3] were 955 nM, 14 nM and 25 nM, respectively.
Take `Cc1cccc(Cl)c1Nc1nc2cc(C(=O)Nc3ccc(F)c(C(F)(F)F)c3)c3c(c2[nH]1)CC(C)(C)O3`: the IC50 came to 876 nM on Prostaglandin E synthase [1], 10 nM at Prostaglandin E synthase [2] and 5.4 nM on Prostaglandin E synthase [3]. The inhibition at 20 min, 10 µM at CYP3A4 turned out to be 30%; at CYP2C9, 47%. In addition, the inhibition at 40 min, 10 µM on CYP2C19 stood at 31%. In addition, the remaining at 1 h, 1 µM in series [4] came to 97%; in series [5], 80%; in series [6], 95%.
As to `Cc1ccc(NC(=O)c2cc3nc(Nc4c(F)cccc4Cl)n(C)c3c3c2OC(C)(C)C3)c(F)c1`, the IC50 is 177 nM at Prostaglandin E synthase [1], 3.1 nM on Prostaglandin E synthase [2] and 16 nM on Prostaglandin E synthase [3]. Moreover, the fraction unbound at 5 h, 10 µM in [7] and in series [8] was < 0.005 throughout. Further, the inhibition at 20 min, 10 µM at CYP3A4 was 23%; on CYP2C9, 52%; on CYP1A2, 26%; at CYP2D6, 14%. In addition, the inhibition at 40 min, 10 µM on CYP2C19 came out at 24%. Also, the inhibition at 10 µM at hERG (KCNH2) turned out to be 12.8%. The remaining at 1 h, 1 µM in [4] worked out at 71%; in series [5], 58%; in series [6] it was 68%.
Turning to `Cn1c(Nc2c(F)cccc2Cl)nc2cc(C(=O)Nc3ccc(C(F)(F)F)cc3)c3c(c21)CC(C)(C)O3`, the inhibition at 40 min, 10 µM at CYP2C19 was -7%. In addition, the inhibition at 20 min, 10 µM at CYP2C9 was 44%; at CYP1A2, 34%; at CYP2D6, -5%. Further, the remaining at 1 h, 1 µM in [4] was determined as 68%; in series [5] it was 68%; in series [6] it was 100%.
On to `CC1(C)Cc2c(c(C(=O)Nc3cc(C4CC4)ccc3F)cc3nc(Nc4c(Cl)cccc4Cl)[nH]c23)O1`, for which the IC50 worked out at 197 nM on Prostaglandin E synthase [1], 3.2 nM at Prostaglandin E synthase [2] and 16 nM at Prostaglandin E synthase [3]. The inhibition at 20 min, 10 µM was 21% at CYP3A4, 26% at CYP2C9, 14% at CYP1A2 and 5% on CYP2D6. The inhibition at 40 min, 10 µM on CYP2C19 stood at 10%. Also, the remaining at 1 h, 1 µM is 92% in series [4], 74% in series [5] and 95% in series [6].
Regarding `Cc1cccc(Cl)c1Nc1nc2cc(C(=O)Nc3ccc(C(F)(F)F)cc3)c3c(c2[nH]1)CC(C)(C)O3`, the IC50 on Prostaglandin E synthase [1] came out at 337 nM; on Prostaglandin E synthase [2], 11 nM; at Prostaglandin E synthase [3], 14 nM. Moreover, the fraction unbound at 5 h, 10 µM in [7] and in [8] was < 0.005 in each case. In addition, the inhibition at 20 min, 10 µM at CYP3A4 is 34%; on CYP2C9 it was 46%; on CYP1A2, 25%; on CYP2D6, 6%. The inhibition at 40 min, 10 µM at CYP2C19 worked out at 19%. Moreover, the remaining at 1 h, 1 µM stood at 62% in [5] and 100% in series [6].
With `CC1(C)Cc2c(c(C(=O)Nc3ccc(C(F)(F)F)cc3F)cc3nc(Nc4c(F)cccc4Cl)[nH]c23)O1`, the IC50 on Prostaglandin E synthase [1] came out at 570 nM; on Prostaglandin E synthase [2], 9.6 nM; at Prostaglandin E synthase [3] it was 3.1 nM. Moreover, the fraction unbound at 5 h, 10 µM in series [7] and in series [8] was < 0.005 each time. Besides, the inhibition at 20 min, 10 µM on CYP3A4 is 37%; at CYP2C9 it was 39%. Further, the inhibition at 40 min, 10 µM at CYP2C19 is 16%. For the same molecule, the remaining at 1 h, 1 µM was found to be 80% in series [5] and 100% in series [6].
Take `Cn1c(Nc2c(F)cccc2Cl)nc2cc(C(=O)Nc3ccc(C(F)(F)F)cn3)c3c(c21)CC(C)(C)O3`: the results for the IC50 on Prostaglandin E synthase [1], on Prostaglandin E synthase [2] and at Prostaglandin E synthase [3] were 673 nM, 4 nM and 12 nM, respectively. In addition, the fraction unbound at 5 h, 10 µM in series [7] was 0.0035; in [8], 0.0015. The inhibition at 20 min, 10 µM on CYP3A4 stood at 17%; at CYP2C9 it was 52%; on CYP1A2, 14%; on CYP2D6, 3%. Also, the inhibition at 40 min, 10 µM at CYP2C19 amounted to 10%. Further, the remaining at 1 h, 1 µM in series [4] was found to be 66%; in series [5], 69%; in series [6], 58%.
For the molecule `Cn1c(Nc2c(F)cccc2Cl)nc2cc(C(=O)Nc3ccc(C4CC4)cc3)c3c(c21)CC(C)(C)O3`, the IC50 on Prostaglandin E synthase [1] came to 350 nM; on Prostaglandin E synthase [2] it was 4.3 nM; at Prostaglandin E synthase [3], 4.9 nM. The inhibition at 20 min, 10 µM on CYP3A4 amounted to 19%; at CYP2C9 it was 47%; at CYP1A2 it was 41%; at CYP2D6, 25%. Also, at CYP2C19, the inhibition at 40 min, 10 µM stood at 24%. In addition, the remaining at 1 h, 1 µM in series [4] was found to be 96%; in [5], 51%; in series [6] it was 97%.
With `Cc1cccc(Cl)c1Nc1nc2cc(C(=O)Nc3cc(C4CC4)ccc3F)c3c(c2[nH]1)CC(C)(C)O3`, the IC50 turned out to be 447 nM at Prostaglandin E synthase [1] and 10 nM on Prostaglandin E synthase [3]. The inhibition at 20 min, 10 µM at CYP3A4 was -13%; on CYP2C9, 12%; at CYP1A2 it was 14%; on CYP2D6, 31%. Moreover, at CYP2C19, the inhibition at 40 min, 10 µM came to 24%. The figures for the remaining at 1 h, 1 µM in series [4], in series [5] and in series [6] were 89%, 55% and 93%, respectively.
In the case of `Cc1cccc(Cl)c1Nc1nc2cc(C(=O)Nc3ccc(C(F)(F)F)cn3)c3c(c2[nH]1)CC(C)(C)O3`, the IC50 turned out to be 27 nM on Prostaglandin E synthase [2] and 32 nM on Prostaglandin E synthase [3].
For `CC1(C)Cc2c(c(C(=O)Nc3cc(C(F)F)ccc3F)cc3nc(Nc4c(F)cccc4Cl)[nH]c23)O1`, the IC50 at Prostaglandin E synthase [1] was determined as 336 nM; at Prostaglandin E synthase [2], 6.3 nM; at Prostaglandin E synthase [3], 9.2 nM. For the same molecule, the fraction unbound at 5 h, 10 µM in series [7] was 0.005; in series [8], 0.0018. Moreover, the inhibition at 20 min, 10 µM was 4% on CYP3A4, 42% on CYP2C9, 31% on CYP1A2 and -1% at CYP2D6. The inhibition at 40 min, 10 µM on CYP2C19 worked out at 22%. In addition, the values for the remaining at 1 h, 1 µM in [4], in [5] and in series [6] were 86%, 68% and 88%, respectively.
